Active and inactive are the calls of the source. The rule behind the calls is not given here.
Assays:
[1] = test system: FaDu; assay: Antitumor activity against human FaDu cells harboring SMAD4 del/TP53 R248L/CDKN2A mutant xenografted in mouse assessed as tumor growth inhibition at 2.5 mg/kg, po; format: functional; settings: read-out: TGI
In short: (§1)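 Single-agent dose ranging in human tumor xenograft mice at 2.5, 5 or 10 mg/kg oral. Tumor volume was measured by caliper as (L×W×W)/2. %TGI = 100×[1 − AUC(treatment/d)/AUC(vehicle/d)] from the fitted growth curve per dose group, relative to vehicle.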

[2] = Antitumor activity against human A375.X1 cells xenografted in mouse assessed as tumor growth inhibition at 15 mg/kg, po administered every third day for 21 days in presence of 4-(2-(1H-indazol-4-yl)-6-((4-(methylsulfonyl)piperazin-1-yl)methyl)thieno[3,2-d]pyrimidin-4-yl)morpholine; format: functional; settings: A375.X1, 504 h, time 21 day, read-out: TGI
In short: (§2)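 Human tumor xenografts in mice. Drugs given orally, as single agents or combined with the PI3K inhibitor. Schedules were daily (QD) or every third day (Q3D) over 21 days. Tumor volume was measured by caliper as (L×W×W)/2. %TGI = 100×[1 − AUC(treatment/d)/AUC(vehicle/d)] from fitted growth curves, with group means. Tumor lysates were immunoblotted for pS6.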

[3] = Inhibition of PKA (unknown origin); parameters: species or system Homo sapiens
[4] = test system: A-375; assay: Antitumor activity against human A-375 cells harboring BRAF V600E/CDKN2A E61 mutant xenografted in mouse assessed as tumor growth inhibition at 5 mg/kg, po; format: functional; settings: A-375, read-out: TGI
In short: (§3)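 Mice carrying human tumor xenografts dosed orally once daily for 21 consecutive days. Tumor volume measured by calipers as (L×W×W)/2. %TGI = 100×[1 − AUC(treatment/day)/AUC(vehicle/day)], using the area under the fitted growth curve relative to vehicle.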

[5] = biological target: Tyrosine-protein kinase Lyn (Homo sapiens, UniProt P07948); assay: Inhibition of Lyn (unknown origin)
Chain of Tyrosine-protein kinase Lyn (P07948 whole entry): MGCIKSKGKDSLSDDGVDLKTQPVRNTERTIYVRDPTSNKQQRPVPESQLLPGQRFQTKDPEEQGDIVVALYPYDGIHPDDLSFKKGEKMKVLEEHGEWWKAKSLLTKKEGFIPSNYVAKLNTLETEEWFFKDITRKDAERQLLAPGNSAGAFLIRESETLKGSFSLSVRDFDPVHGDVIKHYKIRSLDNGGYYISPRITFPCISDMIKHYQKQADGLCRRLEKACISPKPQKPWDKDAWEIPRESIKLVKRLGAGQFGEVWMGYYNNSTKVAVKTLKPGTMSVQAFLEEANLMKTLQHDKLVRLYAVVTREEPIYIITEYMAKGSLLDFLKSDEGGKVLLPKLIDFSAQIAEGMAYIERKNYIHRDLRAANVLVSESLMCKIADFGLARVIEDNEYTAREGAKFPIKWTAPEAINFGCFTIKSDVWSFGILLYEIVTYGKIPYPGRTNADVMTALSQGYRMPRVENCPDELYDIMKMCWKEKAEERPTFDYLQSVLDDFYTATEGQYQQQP

[6] = test system: SK-OV-3; assay: Antitumor activity against human SK-OV-3 cells harboring FBXW7 R505L and CDKN2A mutant xenografted in mouse assessed as tumor growth inhibition at 2.5 mg/kg, po; format: functional; settings: read-out: TGI
In short: (§4)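 Human tumor xenografts in mice were dosed orally at the indicated mg/kg. Tumor volume was measured with calipers as (L×W×W)/2. %TGI = 100 × [1 − (AUC treatment/d)/(AUC vehicle/d)], using the area under the fitted tumor-growth curve per day for each dose group relative to vehicle.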

[7] = test system: A2058; assay: Antitumor activity against human A2058 cells xenografted in mouse assessed as tumor growth inhibition at 20 mg/kg, po administered every third day for 21 days in presence of 4-(2-(1H-indazol-4-yl)-6-((4-(methylsulfonyl)piperazin-1-yl)methyl)thieno[3,2-d]pyrimidin-4-yl)morpholine; format: functional; settings: A2058, 504 h, time 21 day, read-out: TGI; in short: as §2
[8] = test system: 537-mel; assay: Antitumor activity against human 537-mel cells harboring PTEN null mutation xenografted in mouse assessed as tumor growth inhibition at 5 mg/kg, po; format: functional; settings: read-out: TGI; in short: as §3
[9] = Antitumor activity against human A375.X1 cells harboring BRAF V600E/CDKN2A E61 mutant xenografted in mouse assessed as tumor growth inhibition at 5 mg/kg, po; format: functional; settings: A375.X1, read-out: TGI; in short: as §1
[10] = test system: A2058; assay: Antitumor activity against human A2058 cells xenografted in mouse assessed as tumor growth inhibition at 15 mg/kg, po administered every third day for 21 days in presence of 4-(2-(1H-indazol-4-yl)-6-((4-(methylsulfonyl)piperazin-1-yl)methyl)thieno[3,2-d]pyrimidin-4-yl)morpholine; format: functional; settings: A2058, 504 h, time 21 day, read-out: TGI; in short: as §2
[11] = test system: A2058; assay: Inhibition of PI3K/MEK signaling pathway in human A2058 cells assessed as decrease in AKT phosphorylation by incubated for 24 hrs by Western blot analysis; format: cell-based
[12] = test system: A2058; assay: Antitumor activity against human A2058 cells xenografted in mouse assessed as tumor growth inhibition at 15 mg/kg, po administered every third day for 21 days; format: functional; settings: A2058, 504 h, time 21 day, read-out: TGI; in short: as §2
[13] = biological target: Mitogen-activated protein kinase kinase kinase kinase 3 (Homo sapiens, UniProt Q8IVH8); assay: Inhibition of MAP4K3 (unknown origin)
Chain of Mitogen-activated protein kinase kinase kinase kinase 3 (Q8IVH8 whole entry): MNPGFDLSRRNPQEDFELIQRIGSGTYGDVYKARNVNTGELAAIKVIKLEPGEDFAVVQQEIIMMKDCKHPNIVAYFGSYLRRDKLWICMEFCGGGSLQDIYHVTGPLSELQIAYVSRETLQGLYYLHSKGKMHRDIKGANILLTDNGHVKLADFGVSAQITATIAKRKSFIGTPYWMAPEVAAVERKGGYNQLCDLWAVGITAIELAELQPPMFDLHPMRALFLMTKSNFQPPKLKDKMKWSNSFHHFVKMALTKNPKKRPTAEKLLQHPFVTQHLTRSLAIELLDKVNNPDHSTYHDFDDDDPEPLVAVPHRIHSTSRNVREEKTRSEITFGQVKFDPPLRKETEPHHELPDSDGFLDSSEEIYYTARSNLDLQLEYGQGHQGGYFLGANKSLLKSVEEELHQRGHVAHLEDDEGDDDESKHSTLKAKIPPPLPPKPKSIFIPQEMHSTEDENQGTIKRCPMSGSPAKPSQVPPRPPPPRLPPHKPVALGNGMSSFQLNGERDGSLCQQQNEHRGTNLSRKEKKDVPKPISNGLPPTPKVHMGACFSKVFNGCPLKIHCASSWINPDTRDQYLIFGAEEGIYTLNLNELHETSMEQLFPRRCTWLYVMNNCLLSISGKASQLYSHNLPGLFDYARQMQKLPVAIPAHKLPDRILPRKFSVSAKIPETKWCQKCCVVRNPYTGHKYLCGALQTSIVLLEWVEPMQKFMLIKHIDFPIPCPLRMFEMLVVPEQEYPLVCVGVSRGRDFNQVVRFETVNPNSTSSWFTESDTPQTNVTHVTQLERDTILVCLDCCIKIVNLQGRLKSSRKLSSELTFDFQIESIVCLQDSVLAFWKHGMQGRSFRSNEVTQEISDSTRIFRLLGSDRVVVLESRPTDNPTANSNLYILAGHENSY

[14] = test system: 888-mel; assay: Induction of apoptosis in human 888-mel cells assessed as increase in cleaved PARP level preincubated with compound for 24 hrs followed by compound washout and measured after 2 hrs in presence of 4-(2-(1H-indazol-4-yl)-6-((4-(methylsulfonyl)piperazin-1-yl)methyl)thieno[3,2-d]pyrimidin-4-yl)morpholine by immunoblotting analysis; format: functional, cell-based
In short: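 The medium was then exchanged to remove compound. Lysates were prepared 2 and 24 h after washout and immunoblotted for cleaved PARP, p-AKT and p-ERK using HRP secondary antibody and ECL.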

[15] = test system: NCI-H441; assay: Antitumor activity against human NCI-H441 cells harboring KRAS G12V/TP53 R158L/MET high mutant xenografted in mouse assessed as tumor growth inhibition at 10 mg/kg, po; format: functional; settings: read-out: TGI; in short: as §4
[16] = biological target: Phosphatidylinositol 4,5-bisphosphate 3-kinase catalytic subunit gamma isoform (Homo sapiens, UniProt P48736); assay: Inhibition of PI3Kgamma (unknown origin)
[17] = Antitumor activity against human MOLM16 cells harboring FLT3 T227M mutant xenografted in mouse assessed as tumor growth inhibition at 2.5 mg/kg, po; format: functional, MOLM-16; settings: read-out: TGI; in short: as §4
[18] = test system: A2058; assay: Antitumor activity against human A2058 cells harboring BRAF V600E/PTEN deletion mutant xenografted in mouse assessed as decrease in tumor volume at 1.5 mg/kg, po administered once daily for 21 days in presence of GDC-0980 by digital calipers analysis; format: functional, organism-based; settings: time 21.0 day
[19] = test system: NCI-H69; assay: Antitumor activity against human NCI-H69 cells harboring RBI E748/PK3CA G106_R108/TP53 E171 mutant xenografted in mouse assessed as tumor growth inhibition at 5 mg/kg, po; format: functional; settings: read-out: TGI; in short: as §4
[20] = biological target: Serine/threonine-protein kinase Nek7 (Homo sapiens, UniProt Q8TDX7); assay: Inhibition of NEK7 (unknown origin)
Chain of Serine/threonine-protein kinase Nek7 (Q8TDX7 whole entry): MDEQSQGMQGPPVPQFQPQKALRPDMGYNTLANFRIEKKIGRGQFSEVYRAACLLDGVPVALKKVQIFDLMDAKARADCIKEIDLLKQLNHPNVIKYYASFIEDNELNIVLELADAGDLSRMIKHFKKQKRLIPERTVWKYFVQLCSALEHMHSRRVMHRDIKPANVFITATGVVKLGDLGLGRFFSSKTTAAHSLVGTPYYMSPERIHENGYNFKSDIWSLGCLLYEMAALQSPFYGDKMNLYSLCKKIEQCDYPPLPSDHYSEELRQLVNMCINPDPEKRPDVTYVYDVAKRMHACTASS

[21] = test system: A2058; assay: Antitumor activity against human A2058 cells harboring BRAF V600E/PTEN deletion mutant xenografted in mouse assessed as decrease in tumor volume at 10 mg/kg, po administered once weekly for 21 days in presence of GDC-0980 by digital calipers analysis; format: functional, organism-based; settings: time 21.0 day
[22] = test system: NCI-H520; assay: Antitumor activity against human NCI-H520 cells harboring TP53 W146 and CDKN2A G G45 mutant xenografted in mouse assessed as tumor growth inhibition at 10 mg/kg, po; format: functional; settings: read-out: TGI; in short: as §4
[23] = biological target: Mast/stem cell growth factor receptor Kit (Homo sapiens, UniProt P10721); assay: Inhibition of Kit (unknown origin)
Chain of Mast/stem cell growth factor receptor Kit (P10721 whole entry, the tested form may be a part): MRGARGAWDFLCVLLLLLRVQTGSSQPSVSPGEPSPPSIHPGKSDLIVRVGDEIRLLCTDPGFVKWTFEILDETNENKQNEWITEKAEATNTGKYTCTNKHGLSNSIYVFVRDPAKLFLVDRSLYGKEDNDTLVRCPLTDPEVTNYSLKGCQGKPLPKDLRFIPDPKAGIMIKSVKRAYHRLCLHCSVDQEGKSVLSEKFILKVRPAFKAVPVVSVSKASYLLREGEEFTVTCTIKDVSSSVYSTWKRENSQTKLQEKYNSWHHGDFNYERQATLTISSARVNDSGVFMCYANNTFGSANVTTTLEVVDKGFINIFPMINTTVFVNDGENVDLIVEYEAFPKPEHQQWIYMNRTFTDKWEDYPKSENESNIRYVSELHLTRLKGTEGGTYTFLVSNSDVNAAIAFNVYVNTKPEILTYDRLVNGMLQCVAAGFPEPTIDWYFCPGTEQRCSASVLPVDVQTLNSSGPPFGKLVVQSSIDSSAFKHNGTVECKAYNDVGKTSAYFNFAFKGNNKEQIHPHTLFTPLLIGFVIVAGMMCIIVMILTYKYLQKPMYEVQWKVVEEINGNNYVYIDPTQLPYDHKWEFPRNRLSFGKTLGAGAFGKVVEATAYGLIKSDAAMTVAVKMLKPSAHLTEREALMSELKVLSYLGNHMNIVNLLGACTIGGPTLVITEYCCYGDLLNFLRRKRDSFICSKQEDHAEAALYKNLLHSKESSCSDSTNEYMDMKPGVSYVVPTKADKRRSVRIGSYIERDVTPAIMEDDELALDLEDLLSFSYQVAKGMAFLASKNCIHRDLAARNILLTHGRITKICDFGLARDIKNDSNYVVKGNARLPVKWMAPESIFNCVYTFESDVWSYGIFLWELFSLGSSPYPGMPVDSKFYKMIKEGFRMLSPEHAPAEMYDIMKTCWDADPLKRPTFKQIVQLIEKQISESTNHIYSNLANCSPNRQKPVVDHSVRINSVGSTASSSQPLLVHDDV

[24] = biological target: PAS domain-containing serine/threonine-protein kinase (Homo sapiens, UniProt Q96RG2); assay: Inhibition of PASK (unknown origin)
Chain of PAS domain-containing serine/threonine-protein kinase (Q96RG2 whole entry, the tested form may be a part): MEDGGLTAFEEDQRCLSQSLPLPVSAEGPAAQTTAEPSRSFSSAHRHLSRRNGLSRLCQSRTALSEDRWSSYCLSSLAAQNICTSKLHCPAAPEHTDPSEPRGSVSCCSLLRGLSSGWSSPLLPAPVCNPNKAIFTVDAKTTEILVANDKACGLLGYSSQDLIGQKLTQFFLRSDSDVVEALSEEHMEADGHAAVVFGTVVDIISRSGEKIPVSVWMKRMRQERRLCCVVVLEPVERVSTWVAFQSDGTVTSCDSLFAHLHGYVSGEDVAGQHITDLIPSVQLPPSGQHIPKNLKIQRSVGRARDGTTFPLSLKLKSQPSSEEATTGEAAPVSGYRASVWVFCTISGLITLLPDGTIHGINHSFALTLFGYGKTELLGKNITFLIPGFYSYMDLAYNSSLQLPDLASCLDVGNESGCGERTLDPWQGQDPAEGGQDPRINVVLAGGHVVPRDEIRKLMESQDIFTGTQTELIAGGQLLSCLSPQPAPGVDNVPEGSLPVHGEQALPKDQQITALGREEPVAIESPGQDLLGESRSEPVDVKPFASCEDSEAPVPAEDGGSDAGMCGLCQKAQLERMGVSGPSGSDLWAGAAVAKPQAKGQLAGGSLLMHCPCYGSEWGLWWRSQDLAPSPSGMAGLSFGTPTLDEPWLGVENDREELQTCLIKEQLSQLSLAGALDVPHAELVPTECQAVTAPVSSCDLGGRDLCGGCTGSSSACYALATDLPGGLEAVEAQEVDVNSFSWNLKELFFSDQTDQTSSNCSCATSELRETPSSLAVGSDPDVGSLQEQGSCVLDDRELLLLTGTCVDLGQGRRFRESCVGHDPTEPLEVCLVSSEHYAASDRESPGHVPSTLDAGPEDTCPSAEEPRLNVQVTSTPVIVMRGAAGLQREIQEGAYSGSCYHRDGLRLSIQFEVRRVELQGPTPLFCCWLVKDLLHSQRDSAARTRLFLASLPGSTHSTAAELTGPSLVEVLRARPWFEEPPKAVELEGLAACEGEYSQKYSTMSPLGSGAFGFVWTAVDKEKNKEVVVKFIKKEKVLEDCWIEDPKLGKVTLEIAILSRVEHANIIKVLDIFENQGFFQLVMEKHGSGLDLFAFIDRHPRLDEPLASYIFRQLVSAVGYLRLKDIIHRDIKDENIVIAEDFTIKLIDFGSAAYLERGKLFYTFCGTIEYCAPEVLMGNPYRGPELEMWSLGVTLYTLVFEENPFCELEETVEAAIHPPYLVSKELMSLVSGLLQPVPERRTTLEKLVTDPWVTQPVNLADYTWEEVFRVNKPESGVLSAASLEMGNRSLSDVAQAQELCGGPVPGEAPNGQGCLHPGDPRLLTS

[25] = test system: NCI-H2122; assay: Antitumor activity against human NCI-H2122 cells harboring KRAS […]/LKB1 P281/TP53Q61L/C176Fl/CDKN2A mutant xenografted in mouse assessed as tumor growth inhibition at 10 mg/kg, po; format: functional; settings: read-out: TGI
In short: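 NCI-H2122 (KRAS G12C) NSCLC xenografts in mice were dosed orally once daily for 21 consecutive days. Tumor volume was measured with calipers as (L×W×W)/2, and body weight was tracked. %TGI was derived from the area under the fitted growth curve per day versus vehicle. Group means with SEM were reported.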

[26] = biological target: Ribosomal protein S6 kinase alpha-1 (Homo sapiens, UniProt Q15418); assay: Inhibition of Rsk1 (unknown origin)
Chain of Ribosomal protein S6 kinase alpha-1 (Q15418 whole entry): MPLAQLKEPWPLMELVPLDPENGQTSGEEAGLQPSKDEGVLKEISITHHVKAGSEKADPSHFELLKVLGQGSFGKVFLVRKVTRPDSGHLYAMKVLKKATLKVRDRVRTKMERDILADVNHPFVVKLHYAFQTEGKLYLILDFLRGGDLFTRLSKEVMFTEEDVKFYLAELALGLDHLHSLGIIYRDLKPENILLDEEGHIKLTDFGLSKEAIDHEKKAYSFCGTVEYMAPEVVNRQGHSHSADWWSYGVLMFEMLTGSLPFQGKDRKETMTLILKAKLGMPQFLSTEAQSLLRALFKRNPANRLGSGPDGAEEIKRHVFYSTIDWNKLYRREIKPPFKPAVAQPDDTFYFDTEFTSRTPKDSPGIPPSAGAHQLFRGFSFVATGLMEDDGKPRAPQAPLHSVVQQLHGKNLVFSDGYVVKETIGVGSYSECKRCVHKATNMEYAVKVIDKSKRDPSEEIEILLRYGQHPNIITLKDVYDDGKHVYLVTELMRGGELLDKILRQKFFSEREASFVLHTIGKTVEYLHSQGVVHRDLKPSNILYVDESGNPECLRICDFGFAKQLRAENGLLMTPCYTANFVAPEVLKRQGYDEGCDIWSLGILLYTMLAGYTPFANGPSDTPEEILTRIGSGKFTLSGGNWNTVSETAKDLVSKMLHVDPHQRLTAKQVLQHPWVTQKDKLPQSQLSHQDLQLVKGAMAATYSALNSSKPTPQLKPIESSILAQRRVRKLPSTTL

Q: Which inhibition in vivo at 2.5 mg/kg [1] does the source give for O=C(c1ccc(F)c(F)c1Nc1ccc(I)cc1F)N1CC(O)([C@@H]2CCCCN2)C1 [COBIMETINIB] here?
A: The inhibition in vivo at 2.5 mg/kg was 4%.

Q: What about the inhibition in vivo at 15 mg/kg [2] of the same molecule?
A: Its inhibition in vivo at 15 mg/kg is 122%.

Q: And the IC50 [3]?
A: The IC50 was greater than 10 µM.

Q: And the inhibition in vivo at 5 mg/kg [4]?
A: Its inhibition in vivo at 5 mg/kg is 120%.

Q: What about the IC50 [5] of the same molecule?
A: Its IC50 is greater than 10 µM.

Q: And the inhibition in vivo at 2.5 mg/kg [6]?
A: The inhibition in vivo at 2.5 mg/kg was 36%.

Q: And the inhibition in vivo at 20 mg/kg [7]?
A: Its inhibition in vivo at 20 mg/kg is 83%.

Q: And the inhibition in vivo at 5 mg/kg [8]?
A: The inhibition in vivo at 5 mg/kg was 94%.

Q: And the inhibition in vivo at 5 mg/kg [9]?
A: The inhibition in vivo at 5 mg/kg was 106%.

Q: And the inhibition in vivo at 15 mg/kg [10]?
A: The inhibition in vivo at 15 mg/kg was 83%.

Q: What about the inhibition [11] of the same molecule?
A: Its inhibition is “Active”.

Q: And the inhibition in vivo at 15 mg/kg [12]?
A: Its inhibition in vivo at 15 mg/kg is 41%.

Q: And the IC50 [13]?
A: The IC50 was greater than 10 µM.

Q: What about the Activity [14] of the same molecule?
A: Its Activity is “inactive”.

Q: What about the inhibition in vivo at 10 mg/kg [15] of the same molecule?
A: The inhibition in vivo at 10 mg/kg was 85%.

Q: And the IC50 [16]?
A: The IC50 was greater than 10 µM.

Q: What about the inhibition in vivo at 2.5 mg/kg [17] of the same molecule?
A: Its inhibition in vivo at 2.5 mg/kg is 7%.

Q: And the Activity [18]?
A: The Activity was “Active”.

Q: What about the inhibition in vivo at 5 mg/kg [19] of the same molecule?
A: The inhibition in vivo at 5 mg/kg was 21%.

Q: And the IC50 [20]?
A: Its IC50 is greater than 10 µM.

Q: What about the Activity [21] of the same molecule?
A: The Activity was “Active”.

Q: And the inhibition in vivo at 10 mg/kg [22]?
A: Its inhibition in vivo at 10 mg/kg is 21%.

Q: What about the IC50 [23] of the same molecule?
A: Its IC50 is greater than 10 µM.

Q: And the IC50 [24]?
A: Its IC50 is greater than 10 µM.

Q: What about the inhibition in vivo at 10 mg/kg [25] of the same molecule?
A: The inhibition in vivo at 10 mg/kg was 80%.

Q: What about the IC50 [26] of the same molecule?
A: The IC50 was greater than 10 µM.

Reference: ChEMBL document CHEMBL5678805, “Intermittent administration of MEK inhibitor GDC-0973 plus PI3K inhibitor GDC-0941 triggers robust apoptosis and tumor growth inhibition” (Cancer Res, 2012)
